The list is not random: actives were taken first. Their share in the collection is about 3.8%.
KCNK3 block: human KCNK3 channel inhibition, primary screen; CHO-KCNK3 thallium flux, FluxOR fluorescence; hits give low values; B-score at 10 µM; 340,000 compounds, 0.84% hits; AID 602410;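 active = B-score under library mean minus 4 SD, starting fluorescence ratio at most library mean plus 5 SD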;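 also: more negative B-score means stronger inhibition of thallium flux through KCNK3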
Kir21 inh: blocks the mouse Kir2.1 inward-rectifier potassium channel; B-score at 10 µM; HEK293-Kir2.1, FluxOR thallium flux fluorescence; hits give low values; P35561; 310,000 compounds, 0.85% hits; AID 1672;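 active = fluorescence ratio B-score at or below minus 3 SD of library scores, with starting-brightness B-score within 2 SD, cut at about -4.2 in these data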;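 also: channel flux triggered by added potassium and thallium sulfate stimulus; B-score of peak minus minimum fluorescence over baseline after thallium stimulus; more negative B-score means stronger Kir2.1 block with less thallium influx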
hERG protect: hERG (human) protection from proarrhythmic block; Q12809; CHO-hERG, FluxOR thallium flux, dofetilide IC70 present; activation (rescue from dofetilide block), less the hit threshold, % at 10 µM; 310,000 compounds, 0.51% hits; AID 1511;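 active = activation above the mean of controls blocked by dofetilide plus 5 SD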;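 also: thallium influx through hERG after potassium depolarization seen as dye fluorescence rise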
KCNQ1 pot: potentiates or activates the human KCNQ1 potassium channel; P51787; CHO-K1 KCNQ1, thallium flux FluxOR fluorescence; hits give high values; B-score at 10 µM; 310,000 compounds, 0.35% hits; AID 2648;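 active = fluorescence ratio B-score, a plate-corrected score, at least three library SD, with initial intensity B-score within 5 SD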
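System: CHO-K1 cells stably expressing KCNQ1 / Medium: assay buffer for compound exposure, DMSO matched across wells / Reagent: thallium- and potassium-containing depolarizing buffer / Compound: one concentration, matched DMSO / Incubation: 20 min compound pretreatment at room temperature / Measured by: kinetic FluxOR fluorescence, 10 s baseline plus 110 s post-stimulus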
KCNQ1 inh: blocks the human KCNQ1 potassium channel; P51787; 310,000 compounds, 1.3% hits; CHO-K1 KCNQ1, FluxOR thallium flux fluorescence; hits give high values; B-score at 10 µM; AID 2642;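 active = compounds whose thallium flux B-score, printed positive for inhibition, exceeds three library SD while starting fluorescence stays within three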;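 also: channel opened by potassium depolarization with thallium stimulus after 20 min compound exposure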
KCNK9 block: human KCNK9 channel inhibition. 310,000 compounds, 1.2% hits. Q9NPC2. B-score at 10 µM. HEK293 KCNK9, FluxOR thallium flux fluorescence; hits give low values;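 active = ratio B-score over 3 SD below the library mean, with starting fluorescence within 5 SD of its mean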;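 also: negative B-score means less thallium flux so channel inhibition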
Target sequence (Q9NPC2 whole entry, looked up): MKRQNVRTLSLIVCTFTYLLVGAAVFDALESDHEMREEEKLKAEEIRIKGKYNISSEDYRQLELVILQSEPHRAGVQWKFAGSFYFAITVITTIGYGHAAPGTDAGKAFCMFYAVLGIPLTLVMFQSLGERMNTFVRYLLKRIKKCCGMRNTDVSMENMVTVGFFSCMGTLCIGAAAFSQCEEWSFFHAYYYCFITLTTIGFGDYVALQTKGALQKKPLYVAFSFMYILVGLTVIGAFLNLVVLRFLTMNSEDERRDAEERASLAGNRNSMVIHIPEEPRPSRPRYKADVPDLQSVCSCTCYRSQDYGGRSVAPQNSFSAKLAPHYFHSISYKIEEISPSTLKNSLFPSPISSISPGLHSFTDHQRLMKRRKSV
Active calls of the source: *; i = inactive; . = no result given.

SMILES	KCNK3 block	Kir21 inh	hERG protect	KCNQ1 pot	KCNQ1 inh	KCNK9 block
Cc1ccc(-c2nn(-c3ccccc3)cc2/C=C2\SC(=S)N(CC(=O)O)C2=O)cc1	i	-0.5	-11	i	i	i
Clc1cccc(-c2ccc(-c3nc4ccccn4c3NCc3ccccc3)cc2)c1	-9.6*	.	.	.	.	.
CCN(CC(=O)NCc1ccc(Cl)cc1)C(=O)C1CCN(S(=O)(=O)c2ccc(OC)c(OC)c2)CC1	i	0.11	-8	i	i	i
CCOc1ccc(C2(C)CC(=O)N(C)C2=O)cc1 (stereo not given)	i	0.43	2	i	i	i
O=C(Nc1ccc(Cl)c(C(F)(F)F)c1)NC1CC2CCCC(C1)N2Cc1ccccc1 (stereo not given)	.	1.1	-30	i	13*	i
CC(C)(C)c1ccc(C(=O)NNC(=O)CNC(=O)c2cccs2)cc1	i	.	.	.	.	.
CSc1nc2ccccc2cc1/C=C(\C#N)c1cccc(C)c1	i	1.8	-7	i	i	i
Cc1ccc(-n2nc(-c3ccc(OC(F)(F)F)cc3)cc2N)cc1C	i	-0.22	-1	i	i	i
Cc1ccc(CNC(=O)NCc2ccccc2)cc1	i	0.54	-5	i	i	i
Cc1ccc(COc2ccc(CNCCCN3CCCCCC3=O)cc2)cc1	i	-5.1*	-14	i	i	i
CC(C)CCNC(=O)[C@H](Cc1ccccc1)N1Cc2ccccc2C1=O	i	-0.5	-10	i	i	i
COc1ccccc1C(=O)NNC(=O)C(=O)NC1CCCCC1	i	0.59	21*	20*	i	i
COc1cccc(C(c2nnnn2Cc2ccco2)N2CCN(c3cccc(C)c3C)CC2)c1OC (stereo not given)	i	0.14	-6	i	6*	-6.8*
N#Cc1cn(CCOc2ccccc2F)c2ccccc12	i	-1.2	-12	i	i	-7.5*
CC1(C)Cc2cccc(C(=O)Nc3ccncc3)c2O1	i	-0.56	-6	i	i	i
CCN1CCN(Cc2ccc(NC(=O)c3cc(NC(=O)c4cncc(-c5cccs5)c4)cc(OC)c3)cc2C(F)(F)F)CC1	.	-0.03	-27	i	8*	i
COc1ccc(C)cc1-n1nnnc1SCC1CCCCO1 (stereo not given)	i	-4.7*	-3	i	i	i
O=C(N/N=C/c1cccnc1)C1CC1(c1ccccc1)c1ccccc1 (stereo not given)	i	-0.73	-8	i	i	i
Cc1cc(/C=C2\C(=N)N3N=C(C(C)C)SC3=NC2=O)c(C)n1Cc1ccccc1	i	-0.19	-5	20*	i	i
Cc1nn(CC(=O)Nc2ccc(S(N)(=O)=O)cc2)c(=O)c2ccccc12	i	-0.59	-10	i	i	i
N=C1/C(=C\c2coc3ccccc3c2=O)C(=O)N=C2SC(c3ccncc3)=NN12	i	-12	-50	i	16*	i
Cc1cccc(-c2n[nH]c(=S)n2/N=C/c2cccs2)c1	i	0.35	-11	9*	i	i
Clc1ccc(COn2nnc3ccccc32)c(Cl)c1	i	0	-5	i	i	i
O=c1c2c3c(sc2[nH]c(=S)n1Cc1ccco1)CCC3	i	-0.05	11*	15*	i	i
O=[N+]([O-])c1cc(CN(CCO)CCO)ccc1O	i	0.07	-3	i	i	i
COCCNC(=S)N1CCN(Cc2ccc3c(c2)OCO3)CC1	i	0.2	-3	i	i	i
CC(C)(C)c1ccc(CNC(=O)c2ccc3c(c2)NC(=O)CO3)cc1	i	1.1	3	i	i	i
CCOC(=O)c1c(S(=O)(=O)NCC(=O)N2CCN(c3ccc(OC)cc3)CC2)c(C)n(C)c1C	i	-0.69	-9	i	i	i
CCOC(=O)c1c(C)[nH]c(C(=O)CN(C)CC(=O)Nc2ccccc2Cl)c1C	-11*	.	.	.	.	.
CCOc1ccc(/C=C2\SC(=S)N(CCC(=O)Nc3ccccc3C(=O)O)C2=O)cc1	i	0.84	-11	i	i	i

Assay outcomes: PubChem BioAssay, Johns Hopkins Ion Channel Center
